High-throughput results from PubChem BioAssay.
CSN deneddyl inh: CSN deneddylation inhibition; AID 651999; Purified CSN, SCF-Nedd8-OG deneddylation, fluorescence polarization; inhibition, % at 12.5 µM; Q92905; 360,000 compounds, 0.38% hits;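 active means pattern-corrected inhibition above about 35%, with an unprinted fluorescence ratio check between 0.5 and 1.5, limit read from the data, passing the limit was not always enough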
Target sequence (Q92905 whole entry, looked up, one chain of several): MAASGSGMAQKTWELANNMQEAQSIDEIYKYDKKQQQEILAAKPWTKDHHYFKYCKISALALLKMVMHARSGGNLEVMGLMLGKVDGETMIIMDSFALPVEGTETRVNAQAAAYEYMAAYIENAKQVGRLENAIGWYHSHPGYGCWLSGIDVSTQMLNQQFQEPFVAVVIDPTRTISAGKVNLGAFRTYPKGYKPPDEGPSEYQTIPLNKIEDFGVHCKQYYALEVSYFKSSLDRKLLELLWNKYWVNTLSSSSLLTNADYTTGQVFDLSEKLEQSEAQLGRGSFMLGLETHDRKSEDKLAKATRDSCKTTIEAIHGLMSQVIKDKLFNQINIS
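assay system = purified human Csn5 enzyme expressed in HEK293T cells | amount = 0.24 nM enzyme | buffer or medium = Tris/NaCl/DTT buffer, pH 7.5 | reagent = 10 nM SCFSkp2-Nedd8OG | compound = one concentration, 12.5 µM, 0.25% DMSO | times = 90 min reaction at room temperature | signal = FP | read-out basis = % inhibition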
HNF4A DNA FP: change in binding of human HNF4 alpha to DNA; HNF4a-FITC DNA binding, fluorescence polarization, 1 h; activity change, % at 10 µM; P41235; 360,000 compounds, 0.3% hits; in the data active means activity change above about 30%, passing the limit was not always enough
Rpn11 inh: Rpn11 (human) deubiquitinase inhibition. O00487. human 26S proteasome, Ub4-pepOG fluorescence polarization; 20S core pre-blocked with epoxomicin. inhibition, % at 20 µM. 360,000 compounds, 0.59% hits. AID 588493;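 active means inhibition at 20 µM, scaled to each plate's controls, above about 33%, limit read from the data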
Target sequence (O00487 whole entry, looked up): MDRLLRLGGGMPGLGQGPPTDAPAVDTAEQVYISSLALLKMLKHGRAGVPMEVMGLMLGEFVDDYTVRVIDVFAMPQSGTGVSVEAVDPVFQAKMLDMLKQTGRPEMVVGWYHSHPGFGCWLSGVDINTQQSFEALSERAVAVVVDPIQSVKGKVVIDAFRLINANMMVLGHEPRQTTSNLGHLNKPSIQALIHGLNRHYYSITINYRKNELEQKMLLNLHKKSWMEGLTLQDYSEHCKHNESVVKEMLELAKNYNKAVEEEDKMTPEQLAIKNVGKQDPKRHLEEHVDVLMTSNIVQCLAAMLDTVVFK
TPT1 inh: C. albicans TPT1 enzyme inhibition; recombinant caTPT1, FP RNA substrate dephosphorylation; inhibition, % at 5 µM; 300,000 compounds, 0.81% hits; AID 1962;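 active means inhibition above the mean of all tested compounds plus 3 SD, set per screening campaign, cut at about 24% in these data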
IDE act: activators of human insulin-degrading enzyme in cells | AID 493087 | 340,000 compounds, 0.073% hits | P14735 | activation, % at 5.96 µM | HEK cells, FAbeta-B cleavage, fluorescence polarization; 0% vehicle, 100% cell-free pure enzyme wells;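 active means activation above the mean of all tested compounds plus 3 SD, set per screening campaign, cut at about 17% in these data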
IDE inh: inhibitors of human insulin-degrading enzyme in cells. 320,000 compounds, 0.41% hits. AID 434962. inhibition, % at 5.59 µM. HEK cells, FAbetaB cleavage, fluorescence polarization. P14735;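 active means percent inhibition above the average of all tested compounds plus 3 SD, set per screening campaign, cut at about 16% in these data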;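 further: IDE supplied by intact live HEK cells; FP after avidin binding of uncleaved biotin substrate so inhibition keeps polarization high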
Each line names hits and unclear results; the compound was inactive in the other large screens. Rows were chosen to be rich in hits. Some 1.7% of all compounds tested hit in one or more screens of this group.

CC1C(=O)N(Cc2cn(Cc3ccco3)nn2)CCS(=O)(=O)N1Cc1ccc(-c2ccc(F)cc2Cl)cc1 (stereo not given)	none (no result: TPT1 inh, IDE act, IDE inh)
N#CC1=C(N)Oc2cc(O)ccc2C1c1ccccc1 (stereo not given)	none
COc1cccc(C2CC(c3ccccc3)=NN2S(=O)(=O)c2ccc(C)cc2)c1OC (stereo not given)	CSN deneddyl inh 76 (not shown: Rpn11 inh)
CCOc1cc(C2C(C#N)=C(N)SC(N)=C2C#N)ccc1OCCN1CCOCC1	TPT1 inh 46
O=S(=O)(c1ccc(N=C2NN=C(c3cc(F)ccc3F)CS2)cc1)N1CCOCC1	none (no result: TPT1 inh, IDE act, IDE inh)
Cc1coc(C)c1C(=O)Nc1ccc2ccccc2c1	none (no result: TPT1 inh, IDE inh)
O=C(c1ccccc1)N1CCN(c2ccc([N+](=O)[O-])c(NCc3cccnc3)c2)CC1	IDE act 20
Cn1c(/C(C#N)=C/c2cccc(O)c2)nc2ccccc21	none
CCS(=O)(=O)N1N=C(c2cccc(NS(C)(=O)=O)c2)CC1c1ccccc1 (stereo not given)	none (not shown: Rpn11 inh)
COc1ccc(C2CC(C(F)(F)F)n3nc(C(=O)O)c(Cl)c3N2)cc1OC (stereo not given)	IDE act 18
Cc1ccc(COc2ccc(CNCCCN3CCCCCC3=O)cc2)cc1	none
COc1ccccc1/C=C1\SC(=S)N(CCC(=O)Nc2ccc(C(=O)O)c(O)c2)C1=O	none
CC1Sc2ccc(S(=O)(=O)N3CCC(C(=O)Nc4ccc(Cl)cc4)CC3)cc2NC1=O (stereo not given)	HNF4A DNA FP 41 (not shown: Rpn11 inh)
O=C(c1ccco1)N1CCN(C(=O)C2CCN(S(=O)(=O)Cc3ccccc3)CC2)CC1	CSN deneddyl inh 62
CCS(=O)(=O)N1N=C(c2cccc(NS(C)(=O)=O)c2)CC1c1ccc(C)cc1 (stereo not given)	CSN deneddyl inh 73 (not shown: Rpn11 inh)
COc1ccc(C(=O)N2CCCC(c3cc(C(=O)NCc4ccc(F)cc4)no3)C2)cc1 (stereo not given)	none (no result: TPT1 inh, IDE act, IDE inh)
Cc1nn(-c2ccccc2)c(Cl)c1/C=N/Nc1nc2ccccc2[nH]1	HNF4A DNA FP 68
Cc1ccc2c(c1)-c1[nH]c(=S)ncc1CS2	IDE inh 19
CCOc1ccc(Br)cc1S(=O)(=O)NC1CCCC1	none (no result: TPT1 inh)
O=c1c(Cl)c(NCc2ccco2)cnn1C12CC3CC(CC(C3)C1)C2	none
CCCCCNC(=O)C(C#N)c1nc2ccccc2nc1N1CCCC1 (stereo not given)	none
Cc1cc(N2CCN(C(c3ccccc3)c3ccccc3)CC2)n2ncnc2n1	none
Cc1ccc(S(=O)(=O)NCC2CCC(C(=O)NC3CCCCC3)CC2)cc1 (stereo not given)	none
COc1ccc(/C=N/Nc2ncc(Br)cn2)c(OC)c1	CSN deneddyl inh 62 (not shown: Rpn11 inh)
O=C(COc1ccc(/C=N/NC(=O)c2ccc(O)cc2)cc1)Nc1cccc([N+](=O)[O-])c1	CSN deneddyl inh 59
COc1cc(C2c3c([nH]c(=O)[nH]c3=O)Nc3ccc4ccccc4c32)cc(OC)c1OC (stereo not given)	CSN deneddyl inh 66
O=C(O)CCCCC1CCSS1 (stereo not given)	CSN deneddyl inh 35
Cc1nc([N+](=O)[O-])cn1CC(=O)c1ccc(F)cc1	HNF4A DNA FP 77
Cc1c(Cl)cccc1NC(=S)Nc1ccc2[nH]c(=O)[nH]c2c1	HNF4A DNA FP 39
CCN(CCNCC(O)COc1ccccc1C(C)C)c1cccc(C)c1 (stereo not given)	none
COc1cccc(-n2nc3c(-n4ncc(C#N)c4N)nnc(C)c3c2C)c1	CSN deneddyl inh 58
NC1(C#Cc2ccc3oc(=O)c(-n4cc(-c5ccsc5)nn4)cc3c2)CCCCC1	Rpn11 inh 44 (no result: TPT1 inh)
Cn1nnnc1SCc1ccc(Cl)cc1	none
Cc1ccc(C2=NN(S(C)(=O)=O)C(c3ccc4c(c3)OCO4)C2)cc1 (stereo not given)	HNF4A DNA FP 51
CNC[C@@H]1Oc2ccc(NS(=O)(=O)c3ccc(OC)cc3)cc2CC(=O)N([C@H](C)CO)C[C@@H]1C	IDE act 22 (no result: TPT1 inh)
CCOC(=O)c1c(NC(C)=O)sc2c1CCN(Cc1ccccc1)C2	none
CCN1C(=O)/C(=C/c2cn(-c3ccccc3)nc2-c2cccnc2)SC1=S	HNF4A DNA FP 40 (not shown: Rpn11 inh, TPT1 inh, IDE inh)
CCN1C(=O)C(=CC=CN(C)c2ccccc2)SC1=S	CSN deneddyl inh 64 (not shown: Rpn11 inh, TPT1 inh, IDE act, IDE inh)
O=C(O)C1CCCC[C@H]1C(=O)Nc1ncc([N+](=O)[O-])s1 (stereo not given in full)	none
COc1ccc(Nc2nc(Cl)c(C=O)s2)cc1	CSN deneddyl inh 41, HNF4A DNA FP 88 (not shown: Rpn11 inh)
CCOC(=O)/C=c1\s/c(=C\c2ccc3cc(OC)ccc3c2)c(=O)n1CC(=O)NCc1ccc2c(c1)OCO2	CSN deneddyl inh 60 (not shown: Rpn11 inh)
C=CC#CC[N+]1(CC#Cc2ccccc2)CCOCC1	CSN deneddyl inh 166, Rpn11 inh 139 (no result: TPT1 inh, IDE inh)
COc1cccc2cc(-c3ccccc3)oc12	none (no result: IDE act)
NC(=O)Cn1cc(/C=N\NS(=O)(=O)c2ccc(Cl)cc2)c2ccccc21	IDE act 24
COC(=O)C1=C(C)N(Cc2ccccc2)C(=NCCc2ccccn2)N[C@H]1c1cccc(C(F)(F)F)c1	none (no result: TPT1 inh)
O=C(COc1ccc(/C=N/NC(=O)c2ccncc2)cc1)Nc1ccc([N+](=O)[O-])cc1	none
COc1ccc(C(=O)N2CCC2(C)C(=O)NC(C)C)cc1OC (stereo not given)	none (no result: TPT1 inh, IDE act, IDE inh)
COc1ccc(-c2ccc3c(c2)S(=O)(=O)c2cccc(C(=O)NCCOc4ccccc4Cl)c2C3=O)cc1OC	CSN deneddyl inh 65 (no result: TPT1 inh)
Cc1ccc(-c2nc(Nc3cccc(C)c3)sc2CC(=O)O)cc1	none
COc1cc(OC)cc(-c2c(-c3cccs3)c3cc(-c4ccc5[nH]ccc5c4)ccc3n2C)c1	none (no result: TPT1 inh)
O=[N+]([O-])C(=C1SCCS1)C(=C(Cl)Cl)N1CCCCC1	none
NNC(=O)c1oc2nc(-c3ccccc3)cc(-c3ccccc3)c2c1N	none
CC(=O)N1c2ccc(Cl)cc2C2C=CCC2C1c1cccc2ccccc12 (stereo not given)	none
Cc1cc2nc(-c3cccc(Br)c3)c(CC(C)(C)C)n2c(C)c1Br	CSN deneddyl inh 132 (no result: TPT1 inh, IDE act, IDE inh)
CCOC(=O)c1cc(S(=O)(=O)N(C)Cc2ccccc2)cn1C	none
O=c1[nH]cnc2sc3c(c12)CCN(Cc1ccccc1)C3	none
Cc1ccc(NC(=O)CN2C(=O)NC(C)(C)C2=O)cc1S(=O)(=O)N1CCCCCC1	HNF4A DNA FP 33 (no result: TPT1 inh, IDE inh)
COC(=O)c1c(-c2ccccc2)nn(-c2ccccc2)c1C(=O)OC	none
O=C(c1ccco1)N1CCN(C(=O)C2CCCN(S(=O)(=O)Cc3ccccc3)C2)CC1 (stereo not given)	none
CCCCNc1ccc2c3c(cccc13)C(=O)N(CCCC)C2=O	IDE act 45 (no result: TPT1 inh, IDE inh)
CCCCCCc1cc2cc(C(=O)Nc3ccccc3OC)c(=O)oc2cc1O	none
